Sampled rows, rich in hits. Any-hit rate of the full collection: about 2.2%.
NF-kB neuron act = compounds increasing NF-kB expression in human neuronal cells. NF-kB reporter expression; stronger effect = higher value. fold change at 12.5 µM. 1.6% of 190,000 active; in the data active means fold change above about 3.3
TRAIL sens C8 = caspase-8 TRAIL sensitization. NB7+C8 cells + TRAIL, ATPlite viability luminescence. inhibition (viability loss, TRAIL sensitization), % at 10 µM. 1% of 360,000 active. AID 624354;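 active means compounds causing at least 50% loss of cell viability in the single-dose screen, relative to plate controls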
PPC-1+TRAIL kill = kills PPC-1 cancer cells in the presence of TRAIL; PPC-1 cells + TRAIL, ATPLite viability luminescence; cell killing (% activity), % at 4 µM or 5 µM; 0.41% of 220,000 active; AID 1443;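 active means cell killing above 50% in the first pass at 4 µM, then a duplicate retest at 5 µM averaging 50% or more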
FLuc inh counter = inhibits firefly luciferase, flagging false hits in luciferase inhibition screens | ATPLite firefly luciferase biochemical luminescence, 10 min | P08659 | inhibition, % at 10 µM | 1.5% of 200,000 active;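 active means inhibition above about 50% when tested at 10 µM, limit read from the data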
Target sequence (P08659 whole entry, looked up): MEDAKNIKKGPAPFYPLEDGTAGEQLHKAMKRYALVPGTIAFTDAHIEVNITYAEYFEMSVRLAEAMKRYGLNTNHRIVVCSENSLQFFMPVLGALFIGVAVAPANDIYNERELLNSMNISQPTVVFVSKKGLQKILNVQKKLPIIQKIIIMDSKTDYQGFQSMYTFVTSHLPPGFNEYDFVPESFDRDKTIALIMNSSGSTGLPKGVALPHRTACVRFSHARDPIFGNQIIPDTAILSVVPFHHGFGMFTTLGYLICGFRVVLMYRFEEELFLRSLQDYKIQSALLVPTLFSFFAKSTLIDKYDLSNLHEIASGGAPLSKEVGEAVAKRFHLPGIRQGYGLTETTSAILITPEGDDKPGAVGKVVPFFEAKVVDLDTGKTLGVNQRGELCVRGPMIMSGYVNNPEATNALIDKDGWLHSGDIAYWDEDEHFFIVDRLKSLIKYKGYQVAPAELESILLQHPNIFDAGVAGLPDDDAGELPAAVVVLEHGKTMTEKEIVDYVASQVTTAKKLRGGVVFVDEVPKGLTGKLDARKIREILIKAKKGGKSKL
APP 5'UTR act = APP 5'UTR luciferase reporter activation; SH-SY5Y APP 5'UTR luciferase reporter, luminescence; zero percent = DMSO vehicle wells; activation, % at 2 µM; 1% of 190,000 active;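 active means activation above a set limit, based on mean plus 3 SD of controls, cut at about 140% in these data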
FLuc act counter = affects firefly luciferase, flagging false hits in luciferase stimulation screens | P08659 | ATPlite luciferase biochemical, luminescence, 10 min; 0 = ATP-free wells, 1 = DMSO control | activation factor at 10 µM | 200,000 tested, under 10 active | AID 1027;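 active means luciferase activation factor, scaled between plate controls, of at least 2 with compound at 10 µM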
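Assay system – cell-free luciferase reagent · Medium – PBS-based ATP solution · Dosing – test compounds dosed from 2 mM stocks in 100% DMSO · Timing – 10 min, room temperature · Technique – light output (luminescence) · Measure – luminescence gain marking luciferase activators · Controls – No-ATP low control, compound-free enzyme-plus-ATP high control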
PPC1 cytotox = kills PPC-1 cells. PPC-1 viability, ATPlite luminescence, overnight. cytotoxicity, % at 5 µM. 50% of 1,200 active. shares compounds with PPC-1+TRAIL kill;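 active means reconfirmed compounds whose average cytotoxicity reaches 50% or more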
Hits are given with their value; i = inactive; nt = no result given.

SMILES	NF-kB neuron act	TRAIL sens C8	PPC-1+TRAIL kill	FLuc inh counter	APP 5'UTR act	FLuc act counter	PPC1 cytotox
CC(=O)CSc1nnc(-c2ccc3c(c2)OCO3)o1	i	i	i	67	i	i	i
Cc1cc(/C=N/NC(=O)c2cccs2)c(C)n1-c1ccccc1	i	61.4	68.7	91.2	162.8	i	67.8
COc1ccc(S(=O)(=O)Nc2ccccn2)c(C)c1C	i	i	i	i	i	i	i
O=C(Nc1ccc(N2CCOCC2)cc1)c1cnsn1	i	71	73	90	i	i	71
CCCNC(=O)N(C)C[C@H]1Oc2ncc(C#CCc3ccccc3)cc2C(=O)N([C@H](C)CO)C[C@H]1C	nt	i	nt	nt	nt	nt	nt
Cc1cc(CNC(=O)CC2C(=O)NCCN2CC(C)(C)C)nn1C (stereo unspecified)	nt	i	i	i	i	i	nt
On1onc2c3cc(-c4ccccc4)nc3ccc21	i	i	i	i	i	i	i
Cc1ccc(NN2C(=O)C=C(c3ccc(Cl)cc3)C2=O)cc1	i	i	i	i	i	i	i
O=C(Nc1cccc2ccccc12)C12CC3CC(C1)CC(n1cnc([N+](=O)[O-])n1)(C3)C2	i	i	i	i	i	i	i
COc1cc2ccccc2cc1C(=O)Nc1cccnc1	i	i	i	i	i	i	i
CCNC(=S)NNC(=O)c1cc(-c2ccc(OCC)cc2)nc2ccccc12	5.5	85.7	93.0	98.2	i	i	93.0
C=CCNCc1cccn1-c1sc2c(c1C#N)CCCC2	i	i	i	i	i	i	i
Fc1ccc(Cn2ccc(-c3cnc(-c4ccccc4)s3)n2)cc1	i	i	i	i	i	i	nt
COc1ccc(/C(C)=N/Nc2nc3ccccc3nc2C)cc1	nt	i	i	nt	nt	nt	nt
CCC(=O)NC(c1cccs1)c1ccc2cccnc2c1O (stereo unspecified)	nt	i	i	i	i	i	i
COc1ccc2c(CN(Cc3ccccc3)Cc3ccccc3)cc(=O)oc2c1	nt	i	nt	nt	nt	nt	nt
CCN(CC)C(=O)CSc1ncnc2c(-c3cccs3)nsc12	i	i	i	i	i	i	i
COC(=O)/C(=C\C(=O)c1ccccc1)Nc1ccc(OC)cc1	nt	i	i	nt	nt	nt	nt
CC(Sc1nnc(Cc2ccccc2)n1C)C(=O)NC1CC1 (stereo unspecified)	nt	i	nt	nt	nt	nt	nt
COc1ccc2nc(N=Nc3ccc(N(C)C)cc3)sc2c1	i	93.7	90.2	94.7	i	i	90.0
COC(=O)c1ccc(C)c(NS(=O)(=O)c2ccc(C)c([N+](=O)[O-])c2)c1	i	i	i	i	i	i	nt
COc1ccc(Cl)cc1N1C(=O)/C(=C\c2sccc2C)N=C1SCC(=O)NC1CC1	i	i	i	i	nt	i	nt
CCN(CC)c1ccc2cc(-c3nc4ccccc4[nH]3)c(=O)oc2c1	i	95	96	96	185	i	95
CC(=O)Nc1ccc(/C=C/c2nc3ccccc3[nH]c2=O)cc1	nt	i	nt	nt	nt	nt	nt
Cc1cc(C)c(C#N)c(SC(F)F)n1	i	i	i	i	i	i	nt
SMILES	NF-kB neuron act	TRAIL sens C8	PPC-1+TRAIL kill	FLuc inh counter	APP 5'UTR act	FLuc act counter	PPC1 cytotox
CC(C)(C)c1ccc(-c2cc(C(=O)NNC(=O)Nc3ccccc3)c3ccccc3n2)cc1	i	68.4	64.5	77.3	i	i	60.6
Cc1nn(-c2ccccc2)c(C)c1-c1cc(C(=O)N/N=C/c2cccnc2)[nH]n1	i	nt	i	i	i	i	nt
CN(c1cccc(NC(=O)c2ccc(C(C)(C)C)cc2)c1)S(C)(=O)=O	i	73.4	i	79.9	i	i	53.2
O=C1CC(c2ccc3c(c2)OCO3)c2cc3c(cc2N1)OCCO3 (stereo unspecified)	i	i	i	i	i	i	i
O=C(CCCN1C(=O)CCC1=O)Nc1ccc2c(c1)OCO2	i	i	i	i	i	i	i
Cc1ccc(C(=O)/C=C/Nc2ccccc2C(N)=O)cc1	6.7	90	93	97	174	i	93
CNC(=O)Nc1ccc(Cl)cc1	i	i	i	i	i	i	nt
CCOC(=O)c1ccc(N/C=C/C(=O)c2ccc(OC)cc2)cc1	i	i	i	i	i	i	nt
COc1ccc(S(=O)(=O)N2CCN(C(=O)Cc3ccsc3)CC2)cc1	nt	i	nt	nt	nt	nt	nt
O=C(NCc1ccco1)C1CC(=O)N(c2ccc(O)cc2)C1 (stereo unspecified)	i	i	i	i	i	i	i
CC(C)N(Cc1nnc(-c2ccc(Cl)cc2)o1)C(=O)c1cc2ccccc2o1	nt	i	nt	nt	nt	nt	nt
O=C(O)c1ccc2c(c1)C(=O)N(c1cccc(-c3nc4ccccc4s3)c1)C2=O	i	i	i	i	i	i	i
COc1ccc(C(=O)O/N=C(\N)c2ccccc2)c(OC)c1	i	i	i	i	188	i	i
O=S(=O)(c1cccc(-c2nc3ccccc3s2)c1)N1CCCC1	i	i	i	i	i	i	i
COc1ccc(NC(=O)C(c2cc3ccccc3o2)n2c(=O)c(-c3cc4ccccc4[nH]3)nc3ccccc32)cc1 (stereo unspecified)	nt	i	nt	nt	nt	nt	nt
Nc1cccc(-c2nc3ccccc3s2)c1	5.9	51	i	76	i	i	i
COc1ccc(C(=O)N2CCN(c3ncnc4c(-c5ccccc5)nsc34)CC2)cc1	i	i	i	i	i	i	nt
NC(=O)c1ccccc1N/C=C/C(=O)c1ccc(Cl)cc1	6.9	88	84	94	148	i	84
CC1=NN(C(=O)c2ccccc2F)C(O)(c2ccc(Cl)cc2)C1 (stereo unspecified)	nt	i	nt	nt	nt	nt	nt
CCc1ccccc1N(CC(=O)O)S(C)(=O)=O	i	i	i	i	i	i	i
N/C(=N\OC(=O)c1ccc(Cl)cc1Cl)c1ccccc1	i	94	65	95	174	i	62
CC1CCCC/C1=N\NS(=O)(=O)c1ccc(Br)cc1 (stereo unspecified)	i	i	i	i	i	i	i
Cc1cc(C(=O)CSc2cccc[n+]2[O-])c(C)n1-c1ccc(Br)cc1	i	nt	i	i	i	i	nt
N#Cc1c(Nc2ccccc2)sc(C(=O)C2CC2)c1N	i	i	i	i	i	i	nt
O=C(NCCc1ccccc1F)C1CC(=O)N(c2ccc3c(c2)OCCO3)C1 (stereo unspecified)	nt	i	nt	nt	nt	nt	nt
SMILES	NF-kB neuron act	TRAIL sens C8	PPC-1+TRAIL kill	FLuc inh counter	APP 5'UTR act	FLuc act counter	PPC1 cytotox
COc1cc(S(=O)(=O)NC2CCCCC2)c(C)cc1C	nt	i	i	i	i	i	nt
COc1ccc(-c2nsc3c(N4CCCCC4)ncnc23)cc1	i	85	79	89	i	i	78
CCCn1nc(NC(=O)c2ccco2)c2cc3ccc(C)cc3nc21	nt	i	i	i	nt	i	i
ClCc1ncc(-c2ccc(Cl)cc2)o1	i	i	i	i	i	i	i
CCOC(=O)C1CCN(S(=O)(=O)CCNC(=O)c2ccc(F)cc2)CC1	nt	i	nt	nt	nt	nt	nt
COc1ccc(C(=O)Nc2ccccc2C(=O)Nc2ccccc2)cc1	nt	i	nt	nt	nt	nt	nt
CCc1ccc(-c2cc(C(=O)Nn3cnnc3)c3ccccc3n2)cc1	4.29	93.4	97.0	98.0	i	i	97.0
Cc1ccc(N(CC2CO2)S(=O)(=O)c2ccccc2[N+](=O)[O-])cc1 (stereo unspecified)	nt	i	nt	nt	nt	nt	nt
